From ChEMBL document CHEMBL3862036, “Biphenyl Pyridazinone Derivatives as Inhaled PDE4 Inhibitors: Structural Biology and Structure-Activity Relationships” (J Med Chem, 2016)

Assays:
Rattus norvegicus [1] = assay: Anti-inflammatory activity in Sprague-Dawley rat assessed as inhibition of LPS-induced neutrophilia at 10 to 1000 ug/kg, it administered as suspension with Penn-Century micro-sprayer aerosolizer dosed 1 hrs before LPS challenge and measured 5 hrs post dose; assay type: functional; settings: inhaled or nasal
In short: (§1)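 Suspensions in PBS/0.2% Tween 80 were homogenized, with lower doses made by 1:10 dilutions. 0.2 mL was given intratracheally by MicroSprayer to isoflurane-anesthetized fasted male Sprague-Dawley rats (230–280 g). At 1 or 18 h, rats received nebulized LPS (30 mL of a 1:100 PBS dilution of 100 mg/10 mL stock) over 40 min. Four hours later, BAL neutrophils were counted by flow cytometry.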

[2] = Drug metabolism in human liver S9 fraction assessed as sulfonation in presence of PAPS and UDPGA incubated for 20 mins; assay type: ADME, subcellular; settings: read-out: Drug metabolism
[3] = Drug metabolism in human liver S9 fraction assessed as glucuronidation in presence of PAPS and UDPGA incubated for 20 mins; assay type: ADME, subcellular; settings: read-out: Drug metabolism
[4] = Inhibition of PDE4 in human whole blood assessed as reduction in LPS-induced TNFalpha production incubated for 24 hrs by ELISA; assay type: tissue-based
In short: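 Human whole blood was preincubated with LPS (final 1 μg/mL) for 10 min at 37 °C with rocking. 200 μL was added to wells holding increasing inhibitor concentrations in 100% DMSO. Plates were incubated 24 h at 37 °C under agitation, then placed on ice, diluted with PBS and centrifuged at 800g, 4 °C, for 15 min before TNF-α measurement.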

[5] = Inhibition of PDE4 in PBMC (unknown origin) assessed as reduction in LPS-induced TNFalpha production incubated for 24 hrs by ELISA; settings: Homo sapiens
Adenosine receptor A1 = biological target: T1, Adenosine receptor A1 (Homo sapiens, UniProt P30542); assay: Antagonist activity at adenosine A1 receptor (unknown origin)
T1 sequence (P30542 whole entry): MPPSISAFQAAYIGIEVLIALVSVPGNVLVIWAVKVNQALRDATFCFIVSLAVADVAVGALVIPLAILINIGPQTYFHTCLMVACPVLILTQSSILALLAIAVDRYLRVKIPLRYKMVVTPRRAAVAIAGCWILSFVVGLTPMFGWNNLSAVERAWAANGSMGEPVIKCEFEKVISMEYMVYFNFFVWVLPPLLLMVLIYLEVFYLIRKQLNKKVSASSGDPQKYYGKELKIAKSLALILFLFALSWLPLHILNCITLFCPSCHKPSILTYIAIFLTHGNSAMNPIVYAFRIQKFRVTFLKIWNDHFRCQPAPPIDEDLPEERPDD

Adenosine receptor A2b = biological target: T2, Adenosine receptor A2b (Homo sapiens, UniProt P29275); assay: Antagonist activity at adenosine A2b receptor (unknown origin)
T2 sequence (P29275 whole entry): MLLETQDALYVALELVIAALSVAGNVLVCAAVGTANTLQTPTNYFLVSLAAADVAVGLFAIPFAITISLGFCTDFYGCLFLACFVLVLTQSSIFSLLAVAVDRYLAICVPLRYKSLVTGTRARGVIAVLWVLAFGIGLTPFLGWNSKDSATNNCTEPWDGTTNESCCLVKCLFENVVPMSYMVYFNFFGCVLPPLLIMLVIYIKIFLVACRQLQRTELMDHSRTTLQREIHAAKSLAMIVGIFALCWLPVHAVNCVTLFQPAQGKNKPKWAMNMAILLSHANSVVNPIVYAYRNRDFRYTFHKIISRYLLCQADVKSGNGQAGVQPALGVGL

Rattus norvegicus [6] = assay: Anti-inflammatory activity in Sprague-Dawley rat assessed as inhibition of LPS-induced neutrophilia at 100 ug/kg, it administered as suspension with Penn-Century micro-sprayer aerosolizer dosed 1 hrs before LPS challenge and measured 5 hrs post dose; assay type: functional; settings: inhaled or nasal; in short: as §1
Adenosine receptor A2a = Adenosine receptor A2a (Homo sapiens, UniProt P29274); assay: Antagonist activity at adenosine A2a receptor (unknown origin)
Sequence of Adenosine receptor A2a (P29274 whole entry): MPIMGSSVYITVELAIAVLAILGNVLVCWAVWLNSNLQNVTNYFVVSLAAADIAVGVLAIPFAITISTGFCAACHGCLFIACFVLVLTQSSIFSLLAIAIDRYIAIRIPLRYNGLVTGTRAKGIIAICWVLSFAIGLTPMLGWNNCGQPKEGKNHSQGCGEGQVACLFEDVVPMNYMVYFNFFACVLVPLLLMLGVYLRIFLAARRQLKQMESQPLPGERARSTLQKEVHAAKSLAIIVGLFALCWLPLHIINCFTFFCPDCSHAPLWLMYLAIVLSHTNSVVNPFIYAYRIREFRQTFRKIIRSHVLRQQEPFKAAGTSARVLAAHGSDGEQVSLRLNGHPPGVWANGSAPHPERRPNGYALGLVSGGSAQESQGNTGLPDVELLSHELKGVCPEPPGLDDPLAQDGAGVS

[7] = Pro-inflammatory activity in Sprague-Dawley rat assessed as induction of neutrophilia at 1000 ug/kg, it administered as dry powder with lactose carrier through Penn-Century insufflator; settings: in vivo, inhaled_or_intranasal, 1 mg/kg
[8] = Basicity constant, pKB of the compound; assay type: physicochemical
Rattus norvegicus [9] = assay: Anti-inflammatory activity in Sprague-Dawley rat assessed as inhibition of LPS-induced neutrophilia at 10 to 1000 ug/kg, it administered as suspension with Penn-Century micro-sprayer aerosolizer dosed 18 hrs before LPS challenge and measured 22 hrs post dose; assay type: functional; settings: inhaled or nasal; in short: as §1
Rattus norvegicus [10] = assay: Anti-inflammatory activity in Sprague-Dawley rat assessed as inhibition of LPS-induced neutrophilia at 100 ug/kg, it administered as dry powder with lactose carrier through Penn-Century insufflator dosed 1 hrs before LPS challenge and measured 5 hrs post dose; assay type: functional
In short: (§2)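 Compounds were micronized, comixed with lactose, and 5 mg of the mixture was insufflated intratracheally into isoflurane-anesthetized fasted male Sprague-Dawley rats (230–280 g). LPS aerosol (30 mL of a 1:100 PBS dilution of 100 mg/10 mL stock) was nebulized for 40 min at 1 or 18 h post-dose. BAL was taken 4 h later and neutrophils counted by flow cytometry. Controls: lactose alone, lactose+LPS, fluticasone (10% in lactose).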

Rattus norvegicus [11] = assay: Anti-inflammatory activity in Sprague-Dawley rat assessed as inhibition of LPS-induced neutrophilia at 1000 ug/kg, it administered as suspension with Penn-Century micro-sprayer aerosolizer dosed 18 hrs before LPS challenge and measured 22 hrs post dose; assay type: functional; settings: inhaled or nasal; in short: as §1
Rattus norvegicus [12] = assay: Anti-inflammatory activity in Sprague-Dawley rat assessed as inhibition of LPS-induced neutrophilia at 6000 ug/kg, it administered as dry powder with lactose carrier through Penn-Century insufflator dosed 18 hrs before LPS challenge and measured 22 hrs post dose; assay type: functional; in short: as §2
Rattus norvegicus [13] = assay: Anti-inflammatory activity in Sprague-Dawley rat assessed as inhibition of LPS-induced neutrophilia at 10 to 1000 ug/kg, it administered as dry powder with lactose carrier through Penn-Century insufflator dosed 1 hrs before LPS challenge and measured 5 hrs post dose; assay type: functional; in short: as §2
Rattus norvegicus [14] = assay: Anti-inflammatory activity in Sprague-Dawley rat assessed as inhibition of LPS-induced neutrophilia at 1000 ug/kg, it administered as suspension with Penn-Century micro-sprayer aerosolizer dosed 1 hrs before LPS challenge and measured 5 hrs post dose; assay type: functional; settings: inhaled or nasal; in short: as §1
Rattus norvegicus [15] = assay: Anti-inflammatory activity in Sprague-Dawley rat assessed as inhibition of LPS-induced neutrophilia at 1000 ug/kg, it administered as dry powder with lactose carrier through Penn-Century insufflator dosed 18 hrs before LPS challenge and measured 22 hrs post dose; assay type: functional; in short: as §2
Rattus norvegicus [16] = assay: Anti-inflammatory activity in Sprague-Dawley rat assessed as inhibition of LPS-induced neutrophilia at 10 ug/kg, it administered as dry powder with lactose carrier through Penn-Century insufflator dosed 18 hrs before LPS challenge and measured 22 hrs post dose; assay type: functional; in short: as §2
Rattus norvegicus [17] = assay: Anti-inflammatory activity in Sprague-Dawley rat assessed as inhibition of LPS-induced neutrophilia at 10 ug/kg, it administered as dry powder with lactose carrier through Penn-Century insufflator dosed 1 hrs before LPS challenge and measured 5 hrs post dose; assay type: functional; in short: as §2
Rattus norvegicus [18] = assay: Anti-inflammatory activity in Sprague-Dawley rat assessed as inhibition of LPS-induced neutrophilia at 300 ug/kg, it administered as suspension with Penn-Century micro-sprayer aerosolizer dosed 18 hrs before LPS challenge and measured 22 hrs post dose; assay type: functional; settings: inhaled or nasal; in short: as §1
Rattus norvegicus [19] = assay: Anti-inflammatory activity in Sprague-Dawley rat assessed as inhibition of LPS-induced neutrophilia at 100 ug/kg, it administered as suspension with Penn-Century micro-sprayer aerosolizer dosed 18 hrs before LPS challenge and measured 22 hrs post dose; assay type: functional; settings: inhaled or nasal; in short: as §1
Rattus norvegicus [20] = assay: Anti-inflammatory activity in Sprague-Dawley rat assessed as inhibition of LPS-induced neutrophilia at 100 ug/kg, it administered as dry powder with lactose carrier through Penn-Century insufflator dosed 18 hrs before LPS challenge and measured 22 hrs post dose; assay type: functional; in short: as §2
Rattus norvegicus [21] = assay: Anti-inflammatory activity in Sprague-Dawley rat assessed as inhibition of LPS-induced neutrophilia at 30 ug/kg, it administered as suspension with Penn-Century micro-sprayer aerosolizer dosed 18 hrs before LPS challenge and measured 22 hrs post dose; assay type: functional; settings: inhaled or nasal; in short: as §1
Rattus norvegicus [22] = assay: Anti-inflammatory activity in Sprague-Dawley rat assessed as inhibition of LPS-induced neutrophilia at 10 ug/kg, it administered as suspension with Penn-Century micro-sprayer aerosolizer dosed 1 hrs before LPS challenge and measured 5 hrs post dose; assay type: functional; settings: inhaled or nasal; in short: as §1
Rattus norvegicus [23] = assay: Anti-inflammatory activity in Sprague-Dawley rat assessed as inhibition of LPS-induced neutrophilia at 2000 ug/kg, it administered as dry powder with lactose carrier through Penn-Century insufflator dosed 18 hrs before LPS challenge and measured 22 hrs post dose; assay type: functional; in short: as §2

Structure (SMILES)	ED50 (Rattus norvegicus [1])	metabolised at 20 min [2]	metabolised at 20 min [3]	IC50 [4]	IC50 [5]	IC50 (Adenosine receptor A1)	IC50 (Adenosine receptor A2b)	inhibition in vivo at 0.1 mg/kg (Rattus norvegicus [6])	IC50 (Adenosine receptor A2a)	inhibition in vivo at 1 mg/kg (Rattus norvegicus [11])	further results
CCn1nc(-c2cccc(-c3ccc(O)c(F)c3)c2)cc(NC(=O)Nc2c(Cl)cncc2Cl)c1=O	0.342 mg/kg	3%	6%	93 nM	2.4 nM						
CCn1nc(-c2cccc(-c3ccc(O)cc3)c2)cc(NC(=O)Nc2c(Cl)cncc2Cl)c1=O		0.3%	2%	117 nM	0.9 nM						
CCn1nc(-c2cccc(-c3cccc(C(=O)NCCN4CCCCC4)c3)c2)cc(NC(=O)Nc2c(Cl)cncc2Cl)c1=O				81 nM	0.43 nM	6 nM	169 nM	66%	22 nM		fold change (FC) [7]: 1.1; pKb [8]: 11.2
CCn1nc(-c2cccc(-c3ccc(CC(=O)NCCCCCCCN(C)CCO)cc3)c2)cc(NC(=O)Nc2c(Cl)cncc2Cl)c1=O				323 nM	0.57 nM	61 nM	94 nM	69%	86 nM		ED50 (Rattus norvegicus [9]): 0.091 mg/kg; fold change (FC) [7]: 1.9; inhibition in vivo at 0.1 mg/kg (Rattus norvegicus [10]): 23%
O=C(Nc1c(Cl)cncc1Cl)c1ccc(OC(F)F)c(OCC2CC2)c1 [ROFLUMILAST]	0.126 mg/kg			36 nM	4 nM	> 1000 nM	> 1000 nM		> 1000 nM	24%	inhibition in vivo at 6 mg/kg (Rattus norvegicus [12]): 37%; ED50 (Rattus norvegicus [9]): > 1 mg/kg; ED50 (Rattus norvegicus [13]): 0.204 mg/kg; inhibition in vivo at 1 mg/kg (Rattus norvegicus [14]): 80%
CCn1nc(-c2cccc(-c3ccc(C(=O)O)cc3)c2)cc(NC(=O)Nc2c(Cl)cncc2Cl)c1=O			0%	373 nM	0.55 nM			50%		25%	ED50 (Rattus norvegicus [13]): 0.015 mg/kg; inhibition in vivo at 1 mg/kg (Rattus norvegicus [15]): 8%; inhibition in vivo at 1 mg/kg (Rattus norvegicus [14]): 59%
CCn1nc(-c2cccc(-c3ccc(CC(=O)NCCN4CCCCC4)cc3)c2)cc(NC(=O)Nc2c(Cl)cncc2Cl)c1=O	0.089 mg/kg			374 nM	0.52 nM	31 nM	90 nM		105 nM		inhibition in vivo at 0.01 mg/kg (Rattus norvegicus [16]): 42%; inhibition in vivo at 0.01 mg/kg (Rattus norvegicus [17]): 48%; inhibition in vivo at 0.3 mg/kg (Rattus norvegicus [18]): 47%; inhibition in vivo at 0.1 mg/kg (Rattus norvegicus [19]): 48%; inhibition in vivo at 0.1 mg/kg (Rattus norvegicus [10]): 42%; inhibition in vivo at 0.1 mg/kg (Rattus norvegicus [20]): 39%
CCn1nc(-c2cccc(-c3cc(C(=O)NCCCN(C)C)cc(C(=O)OC)c3)c2)cc(NC(=O)Nc2c(Cl)cncc2Cl)c1=O					0.05 nM	71 nM	> 1000 nM	64%	> 1000 nM		inhibition in vivo at 0.03 mg/kg (Rattus norvegicus [21]): 30%; inhibition in vivo at 0.01 mg/kg (Rattus norvegicus [22]): 52%; inhibition in vivo at 0.3 mg/kg (Rattus norvegicus [18]): 26%
CCNC(=O)c1cc(C(=O)NCCCN(C)C)cc(-c2cccc(-c3cc(NC(=O)Nc4c(Cl)cncc4Cl)c(=O)n(CC)n3)c2)c1	0.018 mg/kg				0.36 nM	537 nM	368 nM		> 1000 nM		inhibition in vivo at 0.03 mg/kg (Rattus norvegicus [21]): 58%; inhibition in vivo at 0.3 mg/kg (Rattus norvegicus [18]): 60%; inhibition in vivo at 0.1 mg/kg (Rattus norvegicus [19]): 48%
CCn1nc(-c2cccc(-c3cccc(O)c3)c2)cc(NC(=O)Nc2c(Cl)cncc2Cl)c1=O	0.416 mg/kg	3%	21%	95 nM	0.7 nM	87 nM	172 nM		168 nM	0%	ED50 (Rattus norvegicus [13]): 0.551 mg/kg; inhibition in vivo at 2 mg/kg (Rattus norvegicus [23]): 7%
CCn1nc(-c2cccc(-c3cccc(C(=O)NCCN4CCNCC4)c3)c2)cc(NC(=O)Nc2c(Cl)cncc2Cl)c1=O				125 nM	0.34 nM	2 nM		62%	9 nM		inhibition in vivo at 0.1 mg/kg (Rattus norvegicus [19]): 40%; pKb [8]: 9.8
CCn1nc(-c2cccc(-c3cncc(O)c3)c2)cc(NC(=O)Nc2c(Cl)cncc2Cl)c1=O		16%	36%	64 nM	0.29 nM	11 nM	111 nM		333 nM	23%	inhibition in vivo at 1 mg/kg (Rattus norvegicus [14]): 58%
CCn1nc(-c2cccc(-c3cccc(C(=O)NCCN4CCOCC4)c3)c2)cc(NC(=O)Nc2c(Cl)cncc2Cl)c1=O				59 nM	0.07 nM	15 nM	145 nM	52%	33 nM		fold change (FC) [7]: 1.1; pKb [8]: 8.3
